# Source: ChEMBL document CHEMBL1157871, “Synthesis and preliminary evaluation of peptidomimetic inhibitors of human beta-secretase” (Eur J Med Chem, 2010)
# Assays:
# Beta-secretase 1 [1] = molecular target: T1, Beta-secretase 1 (Homo sapiens, UniProt P56817); assay: Inhibition of human recombinant BACE1 using fluorescent peptide substrate at 10 ug/ml after 5 mins
# Summary of the method: (§1)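 FRET assay using a peptide substrate carrying a fluorophore and quencher on either side of a β-secretase cleavage site. Recombinant human BACE-1 was diluted in 0.1 M sodium acetate (pH 4.0) and added to the samples, then shaken 5 min. Fluorogenic Peptide Substrate IV in the same buffer was added and shaken 5 min. Read-out: ex 320 nm/em 405 nm; activity taken as ΔF/min relative to standard.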
# Beta-secretase 1 [2] = molecular target: T1, Beta-secretase 1; assay: Inhibition of human recombinant BACE1 using fluorescent peptide substrate after 5 mins; summary of the method: as §1
# T1 sequence (P56817 whole entry): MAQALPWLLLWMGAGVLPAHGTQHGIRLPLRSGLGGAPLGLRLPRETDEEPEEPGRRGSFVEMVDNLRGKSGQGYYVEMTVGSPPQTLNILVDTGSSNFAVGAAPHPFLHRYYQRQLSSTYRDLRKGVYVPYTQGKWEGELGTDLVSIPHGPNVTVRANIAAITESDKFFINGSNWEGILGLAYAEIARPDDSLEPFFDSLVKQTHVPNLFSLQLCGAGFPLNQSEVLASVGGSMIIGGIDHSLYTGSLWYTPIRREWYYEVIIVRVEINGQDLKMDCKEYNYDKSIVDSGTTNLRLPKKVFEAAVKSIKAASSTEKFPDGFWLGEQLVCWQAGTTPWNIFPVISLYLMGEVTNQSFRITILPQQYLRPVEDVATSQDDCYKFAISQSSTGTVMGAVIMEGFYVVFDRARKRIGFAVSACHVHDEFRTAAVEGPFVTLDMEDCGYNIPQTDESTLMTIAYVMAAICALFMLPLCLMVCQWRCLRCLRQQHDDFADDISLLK
SMILES,inhibition (Beta-secretase 1 [1]),IC50 (Beta-secretase 1 [2])
CC(C)CNC(=O)[C@H](C)C[C@H](O)[C@H](CC(C)C)NC(=O)[C@H](Cc1ccc([N+](=O)[O-])cc1)NC(=O)c1cc([N+](=O)[O-])cc([N+](=O)[O-])c1,7.61%,–
CC(C)CNC(=O)[C@H](C)C[C@H](O)[C@H](CC(C)C)NC(=O)[C@H](Cc1ccccc1)NC(=O)c1cc([N+](=O)[O-])cc([N+](=O)[O-])c1,0.91%,–
CC[C@H](C)[C@H](NC(=O)OC(C)(C)C)C(=O)N[C@@H](Cc1ccccc1)C(=O)N[C@@H](C(C)C)[C@@H](O)C[C@@H](C)C(=O)NCc1ccccc1,-2.46%,–
CC(C)CNC(=O)[C@H](C)C[C@H](O)[C@H](CC(C)C)NC(=O)[C@H](Cc1ccc([N+](=O)[O-])cc1)NC(=O)c1cccc2ccccc12,-4.43%,–
CC(C)[C@H](NC(=O)[C@H](CO)NC(=O)OC(C)(C)C)[C@@H](O)C[C@@H](C)C(=O)NCc1ccccc1,50.5%,–
CC(C)CNC(=O)[C@H](C)C[C@H](O)[C@H](CC(C)C)NC(=O)[C@H](Cc1ccccc1)NC(=O)c1ccccc1,11.2%,6.93 µM
CC(C)C[C@H](NC(=O)OC(C)(C)C)C(=O)N[C@@H](Cc1ccccc1)C(=O)N[C@@H](CC(C)C)[C@@H](O)C[C@@H](C)C(=O)NCc1ccccc1,0.91%,–
CC(C)CNC(=O)[C@H](C)C[C@H](O)[C@H](CC(C)C)NC(=O)[C@H](Cc1ccc([N+](=O)[O-])cc1)NC(=O)c1ccc(Cl)cc1Cl,22.2%,4.24 µM
CC(C)CNC(=O)[C@H](C)C[C@H](O)[C@H](CC(C)C)NC(=O)[C@H](Cc1ccc([N+](=O)[O-])cc1)NC(=O)c1cccc(Cl)c1,25.7%,–
CC(C)CNC(=O)[C@H](C)C[C@H](O)[C@H](CC(C)C)NC(=O)[C@H](Cc1ccc([N+](=O)[O-])cc1)NC(=O)/C=C/c1ccc(C(F)(F)F)cc1,0.13%,3.79 µM
CC(C)CNC(=O)[C@H](C)C[C@H](O)[C@@H](NC(=O)[C@H](Cc1ccc([N+](=O)[O-])cc1)NC(=O)OC(C)(C)C)C(C)C,30.1%,–
CC(C)CNC(=O)[C@H](C)C[C@H](O)[C@H](CC(C)C)NC(=O)[C@H](Cc1ccccc1)NC(=O)c1cccc2ccccc12,-0.1%,4.67 µM
CC(C)[C@H](NC(=O)OC(C)(C)C)C(=O)N[C@@H](Cc1ccccc1)C(=O)N[C@@H](C(C)C)[C@@H](O)C[C@@H](C)C(=O)NCc1ccccc1,-1.56%,–
COc1ccc(C(=O)N[C@@H](Cc2ccc([N+](=O)[O-])cc2)C(=O)N[C@@H](CC(C)C)[C@@H](O)C[C@@H](C)C(=O)NCC(C)C)cc1OC,18.3%,3.81 µM
COc1ccc(C(=O)N[C@@H](Cc2ccccc2)C(=O)N[C@@H](CC(C)C)[C@@H](O)C[C@@H](C)C(=O)NCC(C)C)cc1OC,14.7%,–
CC[C@H](C)[C@H](NC(=O)OC(C)(C)C)C(=O)N[C@@H](Cc1ccccc1)C(=O)N[C@@H](CC(C)C)[C@@H](O)C[C@@H](C)C(=O)NCC(C)C,-0.71%,–

SMILES,inhibition (Beta-secretase 1 [1]),IC50 (Beta-secretase 1 [2])
CC(C)CNC(=O)[C@H](C)C[C@H](O)[C@H](CC(C)C)NC(=O)[C@H](Cc1ccccc1)NC(=O)/C=C/c1ccccc1,22.8%,–
CC(C)CNC(=O)[C@H](C)C[C@H](O)[C@H](CC(C)C)NC(=O)[C@H](Cc1ccccc1)NC(=O)[C@@H](NC(=O)OC(C)(C)C)C(C)C,-2.37%,–
CC(C)CNC(=O)[C@H](C)C[C@H](O)[C@H](CC(C)C)NC(=O)[C@H](Cc1ccc([N+](=O)[O-])cc1)NC(=O)c1ccc([N+](=O)[O-])cc1,10.5%,2.64 µM
CC(C)CNC(=O)[C@H](C)C[C@H](O)[C@H](CC(C)C)NC(=O)[C@H](Cc1ccccc1)NC(=O)[C@H](CC(C)C)NC(=O)OC(C)(C)C,54.6%,2.31 µM
CC(C)C[C@H](NC(=O)[C@H](CO)NC(=O)/C=C/c1ccc(C(F)(F)F)cc1)[C@@H](O)C[C@@H](C)C(=O)NCc1ccccc1,16.4%,–
CC(C)CNC(=O)[C@H](C)C[C@H](O)[C@H](CC(C)C)NC(=O)[C@H](Cc1ccccc1)NC(=O)c1ccc2c(c1)OCO2,16.2%,8.07 µM
CC(C)CNC(=O)[C@H](C)C[C@H](O)[C@H](CC(C)C)NC(=O)[C@H](Cc1ccccc1)NC(=O)/C=C/c1ccc(C(F)(F)F)cc1,59.7%,19.5 µM
CC(C)CNC(=O)[C@H](C)C[C@H](O)[C@@H](NC(=O)[C@H](Cc1ccccc1)NC(=O)OC(C)(C)C)C(C)C,25.8%,–
CC(C)[C@H](NC(=O)[C@H](Cc1ccccc1)NC(=O)OC(C)(C)C)[C@@H](O)C[C@@H](C)C(=O)NCc1ccccc1,23%,–
CC(C)CNC(=O)[C@H](C)C[C@H](O)[C@H](CC(C)C)NC(=O)[C@H](Cc1ccc([N+](=O)[O-])cc1)NC(=O)c1ccc2c(c1)OCO2,40.3%,–
CC(C)CNC(=O)[C@H](C)C[C@H](O)[C@H](CC(C)C)NC(=O)[C@H](Cc1ccccc1)NC(=O)c1ccc([N+](=O)[O-])cc1,1.47%,15.7 µM
CC(C)CNC(=O)[C@H](C)C[C@H](O)[C@H](CC(C)C)NC(=O)[C@H](Cc1ccccc1)NC(=O)c1cccc(Cl)c1,16.9%,–
CC(C)CNC(=O)[C@H](C)C[C@H](O)[C@H](CC(C)C)NC(=O)[C@H](Cc1ccccc1)NC(=O)c1ccc(Cl)cc1Cl,20.3%,–
CC(C)CNC(=O)[C@H](C)C[C@H](O)[C@H](CC(C)C)NC(=O)[C@H](Cc1ccc([N+](=O)[O-])cc1)NC(=O)/C=C/c1ccccc1,37.2%,–
COc1ccc(CC(=O)N[C@@H](CO)C(=O)N[C@@H](CC(C)C)[C@@H](O)C[C@@H](C)C(=O)NCc2ccccc2)cc1,25.1%,–
